Experimental data: ChEMBL document CHEMBL1141228, “Conformationally constrained CCK4 analogues incorporating IBTM and BTD beta-turn mimetics” (J Med Chem, 2005)

Tests used:
[1] = target: T1, Gastrin/cholecystokinin type B receptor (Rattus norvegicus, UniProt P30553); test: Displacement of [3H]propionylCCK8 from rat cerebral cortex CCK2; type: tissue-based
T1 sequence (P30553 whole entry): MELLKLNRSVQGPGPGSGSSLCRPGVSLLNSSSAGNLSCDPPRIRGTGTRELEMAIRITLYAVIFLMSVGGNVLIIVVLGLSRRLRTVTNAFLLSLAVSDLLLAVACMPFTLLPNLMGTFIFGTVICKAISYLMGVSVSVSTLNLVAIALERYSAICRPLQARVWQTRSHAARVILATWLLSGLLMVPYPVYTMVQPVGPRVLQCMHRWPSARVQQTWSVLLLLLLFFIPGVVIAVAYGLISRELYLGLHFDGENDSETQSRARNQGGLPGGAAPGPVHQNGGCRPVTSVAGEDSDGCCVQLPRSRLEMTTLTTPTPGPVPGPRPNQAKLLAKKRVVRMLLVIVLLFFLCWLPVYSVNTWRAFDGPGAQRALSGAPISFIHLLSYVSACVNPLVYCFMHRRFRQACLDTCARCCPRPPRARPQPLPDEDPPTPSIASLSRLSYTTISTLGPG
Outline: (§1)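 Binding run on rat tissue homogenates: pancreas for CCK1, cerebral cortex for CCK2. Seven concentrations of test compound, each in duplicate. Values are means or mean ± SEM of at least three experiments.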

[2] = target: T2, Cholecystokinin receptor type A (Rattus norvegicus, UniProt P30551); test: Displacement of [3H]propionylCCK8 from rat pancreatic CCK1; outline: as §1
T2 sequence (P30551 whole entry): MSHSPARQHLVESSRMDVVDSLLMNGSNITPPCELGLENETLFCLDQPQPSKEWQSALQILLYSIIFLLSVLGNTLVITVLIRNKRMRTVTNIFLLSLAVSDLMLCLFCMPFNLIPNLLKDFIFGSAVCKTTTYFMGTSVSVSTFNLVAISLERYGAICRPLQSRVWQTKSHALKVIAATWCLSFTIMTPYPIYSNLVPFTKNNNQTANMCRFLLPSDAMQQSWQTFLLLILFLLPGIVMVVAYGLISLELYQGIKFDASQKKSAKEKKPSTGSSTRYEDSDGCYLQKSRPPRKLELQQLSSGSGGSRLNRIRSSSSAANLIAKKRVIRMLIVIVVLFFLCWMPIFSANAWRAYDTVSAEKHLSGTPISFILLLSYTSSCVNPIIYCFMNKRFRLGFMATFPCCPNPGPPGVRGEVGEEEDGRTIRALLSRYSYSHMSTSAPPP

Cholecystokinin receptor = target: T3, Cholecystokinin receptor (Rattus norvegicus, UniProt P30551+P30553); test: Antagonizing activity of CCK8 induced amylase secretion from rat pancreatic acini
T3 sequence (P30551 whole entry): T2 sequence (P30551 whole entry)
T3 sequence (P30553 whole entry): T1 sequence (P30553 whole entry)
Outline: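 Rat pancreas digested with collagenase (70 U/mL) in three 10-min incubations at 37 °C under O2 to give dispersed acini. Acini incubated 30 min at 37 °C under pure O2 with agitation, 0.1 nM CCK8 as stimulus, test compound at increasing concentrations. Amylase measured by kit; release expressed as percent of acinar amylase; percent inhibition computed against vehicle control; IC50 derived.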

Work on `O=C(N[C@H]1C[C@@H]2c3[nH]c4ccccc4c3C[C@@H](C(=O)N[C@@H](Cc3ccccc3)C(=O)O)N2C1=O)OCc1ccccc1` yielded an IC50 [1] greater than 10000 nM.
For `CC(C)(C)OC(=O)N[C@@H](Cc1c[nH]c2ccccc12)C(=O)N[C@H]1CC[C@@H]2SC[C@@H](C(=O)N[C@@H](Cc3ccccc3)C(N)=O)N2C1=O`, the IC50 [2] was greater than 1000 nM and the IC50 [1] was greater than 10000 nM.
For `CC(C)(C)OC(=O)N[C@@H](Cc1c[nH]c2ccccc12)C(=O)N[C@H]1C[C@@H]2c3[nH]c4ccccc4c3C[C@@H](C(=O)N[C@H](Cc3ccccc3)C(N)=O)N2C1=O`, the IC50 [2] was greater than 1000 nM and the IC50 [1] was 524 nM.
`CC(C)(C)OC(=O)N[C@@H](Cc1c[nH]c2ccccc12)C(=O)N[C@@H]1C[C@H]2c3[nH]c4ccccc4c3C[C@H](C(=O)N[C@@H](Cc3ccccc3)C(N)=O)N2C1=O` gave an IC50 (Cholecystokinin receptor) of 130 nM, an IC50 [2] of 54.9 nM and an IC50 [1] greater than 10000 nM.
`CC(C)(C)OC(=O)N[C@@H](Cc1c[nH]c2ccccc12)C(=O)N[C@H]1C[C@@H]2c3[nH]c4ccccc4c3C[C@@H](C(=O)N[C@@H](Cc3ccccc3)C(N)=O)N2C1=O` showed an IC50 [2] of 625 nM and an IC50 [1] greater than 10000 nM.
With `COC(=O)[C@@H](Cc1ccccc1)NC(=O)[C@@H]1Cc2c([nH]c3ccccc23)[C@H]2C[C@H](NC(=O)[C@@H](Cc3c[nH]c4ccccc34)NC(=O)OC(C)(C)C)C(=O)N21` the IC50 [2] was greater than 10000 nM and the IC50 [1] was greater than 10000 nM.
In the case of `CC(C)(C)OC(=O)N[C@H](Cc1c[nH]c2ccccc12)C(=O)N[C@H]1C[C@@H]2c3[nH]c4ccccc4c3C[C@@H](C(=O)N[C@H](Cc3ccccc3)C(N)=O)N2C1=O`, the IC50 [2] is reported as greater than 1000 nM and the IC50 [1] is reported as 938 nM.
For `CSCC[C@H](NC(=O)[C@H](Cc1c[nH]c2ccccc12)NC(=O)OC(C)(C)C)C(=O)N[C@@H](CC(=O)O)C(=O)N[C@@H](Cc1ccccc1)C(N)=O`, the IC50 [2] was 1800 nM.
With `CC(C)(C)OC(=O)N[C@@H](Cc1c[nH]c2ccccc12)C(=O)N[C@@H]1C[C@H]2c3[nH]c4ccccc4c3C[C@H](C(=O)N[C@H](Cc3ccccc3)C(N)=O)N2C1=O` the IC50 [2] was greater than 1000 nM and the IC50 [1] was greater than 10000 nM.
For `CC(C)(C)OC(=O)N[C@H](Cc1c[nH]c2ccccc12)C(=O)N[C@@H]1C[C@H]2c3[nH]c4ccccc4c3C[C@H](C(=O)N[C@H](Cc3ccccc3)C(N)=O)N2C1=O`, the IC50 [2] was 582 nM and the IC50 [1] was greater than 10000 nM.
For `COC(=O)[C@H](Cc1ccccc1)NC(=O)[C@@H]1Cc2c([nH]c3ccccc23)[C@H]2C[C@H](NC(=O)[C@H](Cc3c[nH]c4ccccc34)NC(=O)OC(C)(C)C)C(=O)N21`, the IC50 [2] was greater than 10000 nM and the IC50 [1] was greater than 10000 nM.
`CC(C)(C)OC(=O)N[C@H](Cc1c[nH]c2ccccc12)C(=O)N[C@@H]1C[C@H]2c3[nH]c4ccccc4c3C[C@H](C(=O)N[C@@H](Cc3ccccc3)C(N)=O)N2C1=O` gave an IC50 (Cholecystokinin receptor) of 829 nM, an IC50 [2] of 25.9 nM and an IC50 [1] greater than 10000 nM.
`CC(C)(C)OC(=O)N[C@@H](Cc1c[nH]c2ccccc12)C(=O)N[C@H]1CC[C@@H]2SC[C@@H](C(=O)N[C@H](Cc3ccccc3)C(N)=O)N2C1=O` gave an IC50 [2] greater than 1000 nM and an IC50 [1] greater than 10000 nM.
`CC(C)(C)OC(=O)N[C@H](Cc1c[nH]c2ccccc12)C(=O)N[C@H]1CC[C@@H]2SC[C@@H](C(=O)N[C@H](Cc3ccccc3)C(N)=O)N2C1=O` gave an IC50 [2] greater than 1000 nM and an IC50 [1] greater than 10000 nM.
`CC(C)(C)OC(=O)N[C@H](Cc1c[nH]c2ccccc12)C(=O)N[C@H]1CC[C@@H]2SC[C@@H](C(=O)N[C@@H](Cc3ccccc3)C(N)=O)N2C1=O` was tested, and the IC50 [2] was greater than 1000 nM and the IC50 [1] was greater than 10000 nM.
With `CC(C)(C)OC(=O)N[C@H](Cc1c[nH]c2ccccc12)C(=O)N[C@H]1C[C@@H]2c3[nH]c4ccccc4c3C[C@@H](C(=O)N[C@@H](Cc3ccccc3)C(N)=O)N2C1=O` the IC50 [2] was 817 nM and the IC50 [1] was greater than 10000 nM.
